Legend:
[1] = test system: HEK-293T; experiment: Cytotoxicity against human HEK293T cells assessed as inhibition of cell growth measured after 72 hrs by CCK-8 assay; format: cell-based
Method in brief: (§1)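 Cells seeded at 3000 cells/well in 96-well plates and treated with graded compound concentrations one day later for 72 h. CCK-8 was added for 1–4 h and absorbance read at 450 nm. Lung cancer lines were kept in RPMI 1640 with 10% fetal calf serum at 37 °C and 5% CO₂.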

[2] = test system: BaF3; experiment: Antiproliferative activity against mouse BaF3 cells assessed as inhibition of cell growth measured after 72 hrs by CCK-8 assay; format: functional, cell-based; settings: BaF3, 72 h; method in brief: as §1
[3] = test system: HCC827; experiment: Antiproliferative activity against human HCC827 cells assessed as inhibition of cell growth measured after 72 hrs by CCK-8 assay; format: functional, cell-based; settings: HCC827, 72 h; method in brief: as §1
[4] = test system: BJ; experiment: Cytotoxicity against human BJ cells assessed as inhibition of cell growth measured after 72 hrs by CCK-8 assay; format: cell-based; method in brief: as §1
[5] = test system: A549; experiment: Antiproliferative activity against human A549 cells assessed as inhibition of cell growth measured after 72 hrs by CCK-8 assay; format: functional, cell-based; settings: A549, 72 h; method in brief: as §1
[6] = test system: NCI-H1975; experiment: Antiproliferative activity against human NCI-H1975 cells assessed as inhibition of cell growth measured after 72 hrs by CCK-8 assay; format: functional, cell-based; settings: NCI-H1975, 72 h; method in brief: as §1
[7] = test system: PC-9; experiment: Antiproliferative activity against human PC-9 cells assessed as inhibition of cell growth measured after 72 hrs by CCK-8 assay; format: functional, cell-based; settings: PC-9, 72 h; method in brief: as §1
[8] = Antiproliferative activity against human PB1 cells assessed as inhibition of cell growth measured after 72 hrs by CCK-8 assay; format: functional, cell-based; settings: PB1, 72 h; method in brief: as §1

Structure (SMILES)	IC50 [2]	IC50 [3]	IC50 [5]	IC50 [6]	IC50 [7]	IC50 [1]	IC50 [4]	IC50 [8]
C=CC(=O)Nc1cc2c(Nc3ccc(F)c(Cl)c3)ncnc2cc1OCCCN1CCN(C(=O)CNc2cccc3c2C(=O)N(C2CCC(=O)NC2=O)C3=O)CC1 (stereo not drawn)	–	–	–	0.234 µM	0.005 µM	> 10 µM	> 10 µM	0.19 µM
C=CC(=O)Nc1cc2c(Nc3ccc(F)c(Cl)c3)ncnc2cc1OCCCN1CCNCC1	–	–	–	0.162 µM	0.00112 µM	21.8 µM	2.75 µM	0.0334 µM
C=CC(=O)Nc1cc2c(Nc3ccc(F)c(Cl)c3)ncnc2cc1OCCCN1CCN(C(=O)CCCCNc2cccc3c2C(=O)N(C2CCC(=O)NC2=O)C3=O)CC1 (stereo not drawn)	–	–	–	0.0354 µM	0.000452 µM	> 10 µM	> 10 µM	0.122 µM
C=CC(=O)Nc1cc2c(Nc3ccc(F)c(Cl)c3)ncnc2cc1OCCCN1CCN(C(=O)CCNc2cccc3c2C(=O)N(C2CCC(=O)NC2=O)C3=O)CC1 (stereo not drawn)	–	–	–	0.11 µM	0.000977 µM	> 10 µM	> 10 µM	0.163 µM

Further compounds by falling IC50 [6], results first:

IC50 [2]	IC50 [3]	IC50 [5]	IC50 [6]	IC50 [7]	Structure (SMILES)	IC50 [1]	IC50 [4]	IC50 [8]
–	–	–	0.209 µM	0.00138 µM	C=CC(=O)Nc1cc2c(Nc3ccc(F)c(Cl)c3)ncnc2cc1OCCCN1CCN(C(=O)CCCNc2cccc3c2C(=O)N(C2CCC(=O)NC2=O)C3=O)CC1 (stereo not drawn)	14.7 µM	> 10 µM	0.145 µM
0.0092 µM	0.000378 µM	7.16 µM	0.0113 µM	0.000859 µM	C=CC(=O)Nc1cc2c(Nc3ccc(F)c(Cl)c3)ncnc2cc1OCCCN1CCOCC1 [CANERTINIB]	6 µM	5.61 µM	0.0702 µM

From ChEMBL document CHEMBL4825665, “Effective degradation of EGFRL858R+T790M mutant proteins by CRBN-based PROTACs through both proteosome and autophagy/lysosome degradation systems” (Eur J Med Chem, 2021)
